Data set [1] deals with T1, Mitogen-activated protein kinase kinase kinase 5 (Homo sapiens, UniProt Q99683).
T1 sequence (Q99683 whole entry): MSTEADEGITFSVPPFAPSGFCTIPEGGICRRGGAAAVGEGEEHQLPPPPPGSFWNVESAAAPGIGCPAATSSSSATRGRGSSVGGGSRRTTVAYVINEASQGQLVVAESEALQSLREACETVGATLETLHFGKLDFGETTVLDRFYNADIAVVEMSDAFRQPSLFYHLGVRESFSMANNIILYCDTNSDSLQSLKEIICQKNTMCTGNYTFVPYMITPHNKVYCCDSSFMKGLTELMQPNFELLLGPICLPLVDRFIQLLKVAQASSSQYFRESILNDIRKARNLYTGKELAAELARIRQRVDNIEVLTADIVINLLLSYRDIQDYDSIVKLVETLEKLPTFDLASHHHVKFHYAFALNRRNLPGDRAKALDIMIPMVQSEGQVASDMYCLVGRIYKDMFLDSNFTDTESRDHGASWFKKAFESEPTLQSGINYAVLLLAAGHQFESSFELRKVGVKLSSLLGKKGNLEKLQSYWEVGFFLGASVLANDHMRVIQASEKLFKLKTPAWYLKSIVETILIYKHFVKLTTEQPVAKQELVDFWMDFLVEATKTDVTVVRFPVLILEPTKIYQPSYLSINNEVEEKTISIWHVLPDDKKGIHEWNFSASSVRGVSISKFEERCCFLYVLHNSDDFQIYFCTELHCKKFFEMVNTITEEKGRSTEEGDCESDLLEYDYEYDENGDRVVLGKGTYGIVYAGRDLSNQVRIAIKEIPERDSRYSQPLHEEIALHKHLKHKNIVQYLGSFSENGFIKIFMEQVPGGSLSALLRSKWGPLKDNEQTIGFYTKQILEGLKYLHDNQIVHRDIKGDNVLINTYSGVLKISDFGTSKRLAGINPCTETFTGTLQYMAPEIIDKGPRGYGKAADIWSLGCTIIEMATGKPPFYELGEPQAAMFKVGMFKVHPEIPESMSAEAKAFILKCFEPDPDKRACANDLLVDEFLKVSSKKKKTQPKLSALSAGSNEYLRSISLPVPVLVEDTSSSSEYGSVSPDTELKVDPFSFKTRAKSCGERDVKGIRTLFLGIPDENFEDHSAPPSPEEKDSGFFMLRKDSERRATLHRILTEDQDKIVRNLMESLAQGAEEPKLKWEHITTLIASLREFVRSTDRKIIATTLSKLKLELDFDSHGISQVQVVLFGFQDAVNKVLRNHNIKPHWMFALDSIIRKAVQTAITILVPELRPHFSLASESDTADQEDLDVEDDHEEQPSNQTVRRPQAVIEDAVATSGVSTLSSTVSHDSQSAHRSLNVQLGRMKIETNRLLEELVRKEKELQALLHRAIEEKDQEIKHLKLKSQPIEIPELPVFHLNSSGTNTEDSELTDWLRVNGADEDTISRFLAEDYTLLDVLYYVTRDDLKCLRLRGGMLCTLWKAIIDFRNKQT
As to the kind of experiment: Inhibition of recombinant full length human ASK1 expressed in HEK293/AP1-Luc cells assessed as reduction in p38 phosphorylation after 18 hrs by HTRF assay. The format is cell-based. In outline: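 HEK293/AP-1luc cells stably overexpressing wild-type human full-length ASK1 (constitutively active, no stimulus), seeded at 25K cells/well, held 8 h at 37 °C, then switched to Optimem with Geneticin. Compound dilution series added (final DMSO 0.5%) for 18 h at 37 °C, 5% CO2. Cells lysed 1 h at room temperature; phospho-p38 read by HTRF after overnight (18 h) detection. Mean of at least two determinations.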
Background: Time-resolved FRET reads energy transfer from a long-lived donor to a nearby acceptor.

For data set [2], the target named is T1, Mitogen-activated protein kinase kinase kinase 5. As to the kind of experiment: Inhibition of recombinant full length human GST-tagged ASK1 expressed in baculovirus expression system using STK3 peptide substrate preincubated for 15 mins followed by substrate addition measured after 90 mins in presence of 1 mM ATP by HTRF assay. The procedure, abridged: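 Full-length recombinant human ASK1 (3 nM final) in kinase buffer with 5 mM MgCl2 and 1 mM DTT, preincubated with compound 15 min at 25 °C. Reaction started with ATP (1 mM) and STK3 peptide (1 µM final), run 90 min at room temperature, 2% DMSO. Stopped with EDTA detection mix, HTRF read after 2 h. Kiapp fitted by Morrison or competitive equation, converted to IC50 by Cheng-Prusoff using ATP Km 48 µM. Mean of at least two determinations.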

Data set [3] can be described thus: Permeability of the compound in RRCK cells. The format is ADME, cell-based, Canis lupus familiaris, MDCKII-LE. The conditions noted are these: dog, MDCK; read-out: permeability.
Data set [4] is described as follows: Lipophilicity, log D at pH 7.4 by shake flask method. The conditions noted are these: buffer.

As a reminder, the IC50 is the concentration that gives 50% inhibition. One may read the logD as the decadic logarithm of the distribution of all forms, ionised or not, between an organic phase and buffer at a given pH. The low end stands for a more hydrophilic compound, the high end for a more lipophilic compound. As for `CCS(=O)(=O)Nc1ccc(OC)c(C(=O)Nc2cccc(-c3nncn3C(C)C)n2)c1`, the IC50 in data set [1] stood at 0.041 µM; in data set [2], 0.00032 µM. Also, the Papp in data set [3] was 5.6 ×10⁻⁶ cm/s. In data set [4], this compound gave a log distribution coefficient (logD) of 2.2.
In the case of `CC(C)n1cnnc1-c1cccc(NC(=O)c2cccc(-c3ncc[nH]3)c2)n1`, in data set [2], the half-inhibitory concentration (IC50) came to 0.17 µM. The logD in data set [4] was 2.4.
As for `CNC(=O)c1ccc(OC)c(C(=O)Nc2cccc(-c3nncn3C(C)C)n2)c1`, the IC50 in data set [1] was determined as 0.272 µM; in data set [2] it was 0.0024 µM. The Papp in data set [3] amounted to 9.8 ×10⁻⁶ cm/s. In data set [4], this compound yielded a logD of 1.8.
`CCS(=O)(=O)Nc1cccc(C(=O)Nc2cccc(-c3nncn3C(C)C)n2)c1`: the IC50 in data set [2] is 0.073 µM. Moreover, the logD in data set [4] turned out to be 1.7.
With `CC(C)n1cnnc1-c1cccc(NC(=O)c2cccc(C(N)=O)c2)n1`, the IC50 in data set [2] turned out to be 0.58 µM.
